Bioassay records: PubChem, Johns Hopkins Ion Channel Center
TRPC4 agonist – opens the mouse TRPC4 cation channel. Q9QUQ5. HEK293 TRPC4beta/mu-opioid, Fluo4 calcium fluorescence; hits give high values. B-score at 10 µM. actives 0.49% (n = 310,000);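 active means B-score above 5 SD of library B-scores, and initial fluorescence ratio not above library mean plus 5 SD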;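 further: positive B-score marks a calcium rise read as TRPC4 activation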
Target sequence (Q9QUQ5 whole entry, looked up): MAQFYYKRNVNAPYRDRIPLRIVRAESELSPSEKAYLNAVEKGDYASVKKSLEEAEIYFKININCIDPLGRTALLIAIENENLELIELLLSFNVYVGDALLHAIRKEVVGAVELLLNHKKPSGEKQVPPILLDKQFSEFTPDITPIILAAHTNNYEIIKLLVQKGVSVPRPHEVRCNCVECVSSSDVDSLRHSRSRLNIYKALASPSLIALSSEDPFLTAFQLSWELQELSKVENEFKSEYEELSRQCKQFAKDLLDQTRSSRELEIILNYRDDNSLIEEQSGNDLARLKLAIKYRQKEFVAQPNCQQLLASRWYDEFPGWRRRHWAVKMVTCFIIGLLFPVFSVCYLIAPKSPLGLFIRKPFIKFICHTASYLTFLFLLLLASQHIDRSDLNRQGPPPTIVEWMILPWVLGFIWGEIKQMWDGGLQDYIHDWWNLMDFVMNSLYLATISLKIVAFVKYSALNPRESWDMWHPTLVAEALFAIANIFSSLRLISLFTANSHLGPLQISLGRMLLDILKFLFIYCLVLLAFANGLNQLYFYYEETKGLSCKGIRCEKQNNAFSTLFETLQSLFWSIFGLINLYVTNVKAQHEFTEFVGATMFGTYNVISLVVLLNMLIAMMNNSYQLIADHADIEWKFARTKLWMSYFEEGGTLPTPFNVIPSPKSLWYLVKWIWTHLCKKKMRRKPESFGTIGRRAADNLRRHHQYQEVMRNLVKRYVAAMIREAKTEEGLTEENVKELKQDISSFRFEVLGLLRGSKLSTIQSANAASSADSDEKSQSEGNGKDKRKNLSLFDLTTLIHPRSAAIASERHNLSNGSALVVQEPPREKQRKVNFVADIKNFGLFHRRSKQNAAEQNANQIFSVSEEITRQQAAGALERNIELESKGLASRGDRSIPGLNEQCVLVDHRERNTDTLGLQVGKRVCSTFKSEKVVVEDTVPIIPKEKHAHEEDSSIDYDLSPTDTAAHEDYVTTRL
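System – HEK293 cells stably co-expressing mouse TRPC4beta and mu-opioid receptor · Signal – Fluo4 calcium-sensitive dye fluorescence, kinetic, 1 Hz baseline · Benchmarks – buffer (low) and maximal DAMGO (high) · Read-out – B score of integrated fluorescence ratio per well · Incubation – dye loading 45 min room temperature, 110 s kinetic read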
TRPC6 inh – inhibitors of mouse TRPC6 channel. actives 1.1% (n = 310,000). HEK293-TRPC6, membrane potential dye, ACh-evoked depolarization; hits give low values. B-score at 10 µM. Q61143;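 active means B-score under library mean minus 3 SD, initial fluorescence not abnormally high, positive integrated signal ratio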;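 further: B-score derived from integrated fluorescence ratio over the kinetic read; more negative B-score means stronger inhibition of depolarization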
TRPC4 potent – allosterically enhances the mouse TRPC4 cation channel; Q9QUQ5; HEK293 TRPC4beta/mu-opioid, DAMGO EC20, Fluo-4 Ca2+ flux; hits give high values; B-score at 10 µM; actives 0.42% (n = 310,000); AID 2227;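 active means B-score of calcium response area above 5 SD of library B-scores, with initial fluorescence ratio within 5 SD of library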;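 further: B-score of integrated fluorescence ratio over time as area under calcium response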
TRPC4 inh – TRPC4 (mouse) channel inhibition; Q9QUQ5; HEK293 TRPC4beta/mu-opioid, DAMGO-evoked Fluo4 calcium flux; hits give low values; B-score at 10 µM; actives 0.39% (n = 300,000); AID 2247;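 active means B-score over 3 SD under the library average, no early fluorescence shift, positive overall ratio signal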
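Assay system: Stable TRPC4beta/mu-opioid receptor HEK293 cells | Reagent: DAMGO in two steps, submaximal then maximal | Compound dosing: Single concentration per test compound | Signal: Fluo4 Ca2+ flux fluorescence | Evaluation: Per-well B score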
TRPC6 act – mouse TRPC6 channel activation; actives 0.13% (n = 310,000); Q61143; HEK293-TRPC6 membrane potential dye fluorescence; hits give high values; B-score at 10 µM;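 active means B-score of the integrated fluorescence ratio above library mean plus 3 SD, and starting fluorescence ratio within library mean plus 5 SD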;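 further: higher score means more depolarization so channel activation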
TRPC4 spec 2 – second selectivity test of TRPC6 inhibitors: effect on mouse TRPC4. shares compounds with TRPC6 inh. HEK293 TRPC4/MOR, membrane potential dye fluorescence; channel activated by saturating DAMGO dose. inhibition, % at 10 µM. actives 42% (n = 920);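 active means compounds whose fluorescence signal differed from control wells by over 3 SD, either direction, in both duplicate plates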
TRPC4 spec – tests whether TRPC6 inhibitors also affect mouse TRPC4; actives 61% (n = 920); activity change, negative = inhibition, % at 10 µM; HEK293 TRPC4/mu-opioid, membrane potential fluorescence; shares compounds with TRPC6 inh;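 active means rise or fall in signal beyond 3 SD of buffer-only wells in both replicate plates, either sign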;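 further: integrated kinetic ratio of fluorescence range over baseline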
HEK293 MPD ctr 2-1 – parental HEK293 nonspecific activity of TRPC6 inhibitors, second screen. shares compounds with TRPC6 inh. actives 31% (n = 920). signal change vs control, % at 10 µM. parental HEK293 membrane potential dye fluorescence; maximal acetylcholine challenge after compound addition;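 active means membrane potential signal moving either way by over 3 SD of the maximum-effect control, in both duplicate plates, meaning non-specific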
HEK293 MPD ctr-1 – checks TRPC6 inhibitor effects in parental HEK293 cells; membrane potential signal change, % at 10 µM; parental HEK293 membrane potential dye fluorescence; actives 60% (n = 920); AID 2780; shares compounds with TRPC6 inh;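 active means membrane potential signal shifting up or down by more than 3 SD of buffer-only wells, on both duplicate plates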
HEK293 MPD ctr-2 – counter-screen for TRPC6 modulators: effect in parental HEK293 cells. shares compounds with TRPC6 inh. membrane potential dye fluorescence. membrane potential signal change, % at 10 µM. actives 51% (n = 2,400);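 active means membrane potential signal moves up or down beyond 5 SD from buffer-only wells, on both duplicate plates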
HEK293 MPD ctr 2-2 – parental HEK293 nonspecific activity of TRPC6 modulators, second screen; shares compounds with TRPC6 inh; membrane potential dye fluorescence; after compound, maximal acetylcholine stimulation; inhibition, % at 10 µM; actives 14% (n = 2,400);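 active means membrane potential signal drops by more than 5 SD from the mean control signal, in both duplicate plates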;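 further: plate controls were acetylcholine ECmax control wells for no effect and buffer only wells for full effect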
TRPC4/MOR mod – selectivity of TRPC6 modulators against mouse TRPC4; shares compounds with TRPC6 inh; HEK293 TRPC4/mu-opioid, membrane potential fluorescence; percent change from control (negative = decrease, positive = increase), % at 10 µM; actives 69% (n = 2,400);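 active means membrane potential signal moved up or down beyond 5 SD of buffer control wells, in both duplicate plates, actives on both sides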;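 further: plate controls were assay buffer wells for no effect and DAMGO maximal-effect wells for full effect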
TRPC4 ctr inh 2 – second check of whether TRPC6 modulators also affect mouse TRPC4. shares compounds with TRPC6 inh. inhibition, % at 10 µM. AID 488928. actives 55% (n = 2,400). HEK293 TRPC4/mu-opioid, membrane potential dye fluorescence; stimulated with maximal-effect DAMGO;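 active means drop in membrane potential signal beyond 5 SD of the control wells in both duplicate plates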;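 further: TRPC4 counter screen for TRPC6 hits run under conditions tuned for TRPC6 not TRPC4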
TRPC6 block conf – confirmation of mouse TRPC6 inhibitors; shares compounds with TRPC6 inh; actives 43% (n = 3,300); HEK293-TRPC6, membrane potential dye, ACh-evoked depolarization; inhibition, % at 10 µM;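 active means fluorescence ratio falls more than 5 SD below the full-stimulation control mean, in both duplicate runs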;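 further: integrated fluorescence ratio of peak minus minimum over baseline after agonist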
TRPC6 act conf – confirmation of mouse TRPC6 activators; HEK293-TRPC6 membrane potential dye fluorescence, FDSS; actives 11% (n = 2,800); activation, % at 10 µM; shares compounds with TRPC6 inh;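 active means ratio signal rise beyond 5 SD above unstimulated control wells' mean, seen in both duplicate runs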;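 further: plate controls were buffer EC0 wells for no effect and acetylcholine ECmax response for full effect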
The depositor's hits bear a star; i = inactive; . = no result given. Sampled rows, rich in hits. Any-hit rate of the full collection: about 2.3%.

SMILES	TRPC4 agonist	TRPC6 inh	TRPC4 potent	TRPC4 inh	TRPC6 act	TRPC4 spec 2	TRPC4 spec	HEK293 MPD ctr 2-1	HEK293 MPD ctr-1	TRPC6 block conf	TRPC6 act conf	others
C=CCn1c(=S)sc2c(=O)[nH]cnc21	i	i	i	i	i	.	.	.	.	.	.
CC(=O)N1CCN(C2=Nc3cccc4cccc2c34)CC1	i	-8.1*	i	i	i	.	.	.	.	57%*	i	HEK293 MPD ctr-2=-226%*;HEK293 MPD ctr 2-2=i;TRPC4/MOR mod=-97%*;TRPC4 ctr inh 2=48%*
CCN1CCN(c2ncnc3scc(-c4ccc(C)c(C)c4)c23)CC1	i	i	i	i	i	.	.	.	.	.	.
CSc1nnc(C)c(/C=C/Nc2ccc(Cl)cc2)n1	i	i	i	i	14*	.	.	.	.	i	36%*	HEK293 MPD ctr-2=214%*;HEK293 MPD ctr 2-2=i;TRPC4/MOR mod=36%*;TRPC4 ctr inh 2=i
Cc1ccc(OCC(=O)NCCC2=CCCCC2)cc1	i	-5*	i	i	i	.	.	.	.	i	i	HEK293 MPD ctr-2=i;HEK293 MPD ctr 2-2=i;TRPC4/MOR mod=i;TRPC4 ctr inh 2=i
CSc1ccccc1OC1CCN(Cc2ccccc2)CC1	i	i	i	i	12*	.	.	.	.	i	77%*	HEK293 MPD ctr-2=196%*;HEK293 MPD ctr 2-2=i;TRPC4/MOR mod=40%*;TRPC4 ctr inh 2=63%*
Cc1sc2nc(CN3CCCCC3)nc(Nc3ccc4c(c3)OCCO4)c2c1C	i	-5*	i	i	i	.	.	.	.	44%*	.	HEK293 MPD ctr-2=i;HEK293 MPD ctr 2-2=i;TRPC4/MOR mod=i;TRPC4 ctr inh 2=i
O=C(NCCCN1CCOCC1)C(=O)N/N=C/c1ccc(F)cc1	i	i	i	i	i	.	.	.	.	.	.
Cc1cc(C)c(S(=O)(=O)c2cccc(Br)c2C)c(Cl)n1	i	i	i	i	i	.	.	.	.	.	.
CCCCn1c(N)nc2ccccc21	i	i	i	i	i	.	.	.	.	.	.
C#CCSc1n[nH]c(=O)n1-c1cccc(C(F)(F)F)c1	i	i	i	i	i	.	.	.	.	.	.
CCOC(=O)C1(C)/C(=N/Nc2ccc(Cl)cc2)C(=O)C(=O)N1c1ccccc1 (stereo not drawn)	i	i	i	i	i	.	.	.	.	.	.
